A selection: hits, their analogues and other compounds. The true share with any hit is near 9.2%.
bCat KO growth: beta-catenin-lacking colon tumor cell growth suppression; viability, % at 10 µM; hit rate 1.5% among 140,000; HCT116 beta-catenin knockout viability, CellTiter-Glo, 60 h; hits give low values;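 active = viability at or under a set limit, the compound median less 4 SD, cut at about 6% in these data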;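 note: 0% = Hyamine 1622 control at 20 µM and 100% = untreated cell control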
Dynein transport: blocks dynein driven cargo transport along microtubules; 3617.4 mouse cells, GR-EGFP nuclear translocation imaging; test concentration mostly 20 µM; stimulated with dexamethasone, 1 µM; hits give low values; z-score, hits read low; hit rate 0.47% among 220,000; AID 1381;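 active = plate z-score of nuclear minus cytoplasmic receptor signal below a set negative limit, without overly bright fluorescence or cell loss, cut at about -3.5 in these data, passing the limit was not always enough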;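 note: z-score of nuclear minus cytoplasmic ring GR-EGFP intensity difference per well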
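Buffer or medium: Induction medium lacking tetracycline, stripped serum | Also added: Dexamethasone agonist, 1.0 µM final, for 30 min | Timing: 48 h induction, 1 h compound, 30 min dex at 37 °C | Detection: Formaldehyde fixation, Hoechst nuclear stain, 10x automated fluorescence imaging | Measure: Nuclear versus cytoplasmic GR-EGFP signal, averaged per well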
L major viab: reduces viability of Leishmania major promastigotes; resazurin fluorescence viability; inhibition, % at 10 µM; hit rate 9% among 200,000; in the data active = inhibition above about 50%;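 note: promastigotes grown with compound for 44 hours at 28 °C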
HCT116 PTEN-null: growth suppressors of cells with PTEN tumor suppressor deletion; HCT116 PTEN-null viability, CellTiter-Glo, 60 h; hits give low values; hit rate 1.2% among 140,000; viability, % at 10 µM; AID 827;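 active = viability at or below a set limit, 4 SD under the median of all tested compounds, cut at about 3.7% in these data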;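 note: PTEN knockout HCT116 line with beta catenin targeted HCT116 as companion control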
Autophagy HCS: autophagy modulation, high-content screen. MEF GFP-LC3 puncta imaging; test concentration mostly 10 µM. calls only at 10 µM (by protocol). hit rate 0.98% among 190,000;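 active = percentage of spot-positive cells more than 3 SD above its plate mean, without a fluorescence outlier flag or 80% toxicity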;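 note: spot-positive cell cutoff set from DMSO-treated cells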
Dynein confirm: dynein cargo transport inhibition, confirmation. shares compounds with Dynein transport. 3617.4 GR-EGFP nuclear translocation imaging, dexamethasone-induced. calls only at 20 µM. hit rate 69% among 1,000;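 active = inhibition of receptor movement into the nucleus at or above a set limit in both runs, with normal cell brightness and cell count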;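 note: dexamethasone at 1 µM final in well for 30 min; nuclear minus cytoplasmic GR-EGFP mean intensity difference in channel 2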
* = called active by the depositor; i = inactive; ? = inconclusive; / = no result given; + = active, no number.

SMILES | bCat KO growth | Dynein transport | L major viab | HCT116 PTEN-null | Autophagy HCS | Dynein confirm
Clc1ncnc2scc(C3COc4ccccc4O3)c12 (stereo not drawn) | 100 | -4.2* | 71* | 89 | i | +
CCOC(=O)/C=C/C(=O)Nc1ccccc1-c1ccccc1NC(=O)/C=C/C(=O)OCC | 3.9* | -4.1* | 41 | 2.0* | i | +
O=C(c1cc(-c2ccccn2)nc2c(Cl)cccc12)N1CCN(C(=O)C2CCCO2)CC1 (stereo not drawn) | 96 | 0.56 | 8 | 92 | i | /
COc1ccc(OC)c(CCNC(=O)CS(=O)(=O)Cc2nc(-c3ccccc3C)oc2C)c1 | 70 | 0.81 | 19 | 69 | i | /
CC(C)Cn1c([N+](=O)[O-])nc2c1c(=O)[nH]c(=O)n2C | / | -7.3* | / | / | / | +
Cc1nc(SC2CC(=O)N(c3ccccc3)C2=O)n[nH]1 (stereo not drawn) | / | -3.7* | -6 | / | + | i
O=C(Nc1ccccc1C(=O)O)/C(=C/c1ccc([N+](=O)[O-])cc1)NC(=O)c1ccc(Br)o1 | / | 0.2 | -9 | / | i | /
COc1ccccc1-n1cc(CN2CCCC(CO)(Cc3cccc(Cl)c3)C2)cn1 (stereo not drawn) | / | -0.18 | 27 | / | i | /
O=C(/C=C/c1ccc(F)cc1)c1ccccc1Br | 2.6* | -5.7* | 94* | 2.2* | i | +
O=C(COC(=O)CCSc1ccc(Cl)cc1)NCc1ccco1 | / | -0.35 | -7 | / | i | /
O=S(=O)(Nc1ccc(F)cc1)c1ccc(NC(=S)Nc2ccccc2)cc1 | 91 | -0.54 | 1 | 85 | i | /
N#C/C(=C/c1ccc(N2CCCCC2)o1)c1cccc(F)c1 | 65 | -4.3 | 17 | 76 | ? | i
CN(C)CCCN(C(=O)CCOc1ccccc1)c1nc2ccc(F)cc2s1 | / | -3.5* | 93* | / | i | i
CC(C)N=c1scc(-c2cccs2)n1/N=C/c1ccc(O)c(O)c1O | 80 | -4.2* | -2 | 58 | i | +
Nc1nc2c(s1)COc1ccccc1-2 | / | -0.52 | -4 | / | i | /
CCN(CC)C(=O)c1cccc2c1-c1ccccc1C2=O | / | 0.88 | / | / | / | /
N#CC1=C(N)N(c2ccccc2)C(c2cccc([N+](=O)[O-])c2)C1(C#N)C#N (stereo not drawn) | 93 | -3.7* | 54* | 89 | i | +
Cc1ccc(-n2nnnc2C(Cl)(Cl)c2nnnn2-c2ccc(C)cc2)cc1 | 1.8* | -4.6* | 9 | 1.3* | i | +
OCC1(Cc2ccccc2)CCN(Cc2ccccn2)CC1 | / | -0.5 | -4 | / | i | /
O=C(CN1C(=O)c2ccccc2C1=O)N1CCN=C1c1ccccc1 | / | 0.42 | / | / | / | /
CCOC(=O)CSc1ccc(-c2nc3ccccc3[nH]2)cn1 | 79 | -0.21 | 17 | 86 | i | /
O=[N+]([O-])c1ccc(C2=Nn3c(Cn4nnc5ccccc54)nnc3SC2)cc1 | / | -0.097 | / | / | / | /
N#Cc1cccc(N=c2ssnc2Cl)c1 | / | -4.4 | -2 | / | i | +
O=C(c1ccc(Cl)cc1)c1c[nH]c(C(=O)C(Cl)(Cl)Cl)c1 | 1.8* | -3.7* | 86* | 2.5* | i | +
Cc1ccc(C(=O)Oc2oc(-c3ccco3)nc2C=Nc2ccc(Cl)cc2)cc1 | 96 | -3.7* | -10 | 101 | i | +
SMILES | bCat KO growth | Dynein transport | L major viab | HCT116 PTEN-null | Autophagy HCS | Dynein confirm
Cc1c(NC(=O)COC(=O)C2(c3ccc(F)cc3)CCCC2)c(=O)n(-c2ccccc2)n1C | / | -0.55 | -9 | / | i | /
COc1ccccc1-c1nnc(SCC(=O)NC2CCS(=O)(=O)C2)n1N (stereo not drawn) | / | -0.013 | -2 | / | i | /
O=C(Cn1cncn1)N/N=C/c1cccnc1 | / | -0.76 | / | / | / | /
CS(=O)(=O)c1ccc(C(=O)OCc2nnc(-c3ccccc3)o2)cc1[N+](=O)[O-] | / | -6.6* | 1 | / | i | +
CCCCCCN1C=CC(=C/C=C(\C#N)C(=O)OCC)C=C1 | 94 | -3.8 | 2 | 84 | + | ?
O=[N+]([O-])c1cccc(/C=C/C=N/Nc2nc(N3CCCCC3)nc(N3CCCCC3)n2)c1 | / | 1.3 | 33 | / | i | /
COc1cccc(N2CC(C(=O)Nc3nnc(SCC(=O)Nc4cc(C)on4)s3)CC2=O)c1 (stereo not drawn) | / | -0.85 | -5 | / | i | /
O=C1CC(Sc2nnc(-c3ccccc3O)o2)C(=O)N1c1ccccc1 (stereo not drawn) | 98 | -6.5* | -9 | 89 | i | i
COc1cccc(C(=O)Oc2ccccc2/C=C\C(=O)c2cc3ccccc3o2)c1 | 2.2* | -4* | 100* | 1.1* | i | +
N#C/C(=C/c1ccc(N2CCCCCC2)o1)c1ccc(Cl)cc1 | 52 | -6.1 | 17 | 64 | ? | i
CCOc1cccc2sc(NN)nc12 | / | -1.2 | 5 | / | i | /
Cc1cc(C)c(C#N)c(Nc2ccc3c(c2)OCCO3)n1 | 93 | -0.05 | -3 | 107 | i | /
Nc1cccc2c1C(=O)N(C(=O)/C=C/c1cccc(Br)c1)C2=O | / | -4.9* | / | / | / | +
Fc1ccc(C2CCCN2Cc2nc(Cc3ccccc3)no2)cc1 (stereo not drawn) | / | -0.27 | -5 | / | i | /
CCCN(CCC)S(=O)(=O)c1cccc(-c2csc(C)n2)c1 | / | 1.2 | / | / | / | /
Cc1ccc(Cn2cc(/C=N/Nc3ccc([N+](=O)[O-])cn3)c3ccccc32)cc1 | 54 | -4.6 | -8 | 54 | + | +
CCOC(=O)c1c2ccc(OCC(=O)N/N=C/c3ccc(Cl)cc3)cc2n2ccccc12 | 1.8* | -3.8 | 10 | 2.3* | + | i
Cc1ccc2cc(CN(CC3CCCO3)C(=S)NCc3ccco3)c(=O)[nH]c2c1 (stereo not drawn) | / | -3.6* | 26 | / | i | i
CCC(=O)OCCNc1cc(SCCC(=O)OC)c2nonc2c1[N+](=O)[O-] | 67 | -5.6* | 14 | 67 | i | +
Cc1ccc(NN2C(=O)C=C(c3ccccc3)C2=O)cc1 | / | -4.5* | 7 | / | i | +
COc1ccc(N2CCN(C(c3cccs3)c3nnnn3C3CCCC3)CC2)cc1 (stereo not drawn) | 73 | -0.62 | 20 | 75 | i | /
Cn1cc(C(=O)CCl)c2ccccc21 | / | -4.8* | 92* | / | i | +
COc1ccccc1N1C(=O)CC(Sc2n[nH]c(-c3cccc(C)c3)n2)C1=O (stereo not drawn) | 100 | -3.6* | -7 | 100 | i | +
CC(C)(C)c1ccc(C(=O)CC(Sc2ccc(Cl)cc2)C(=O)O)cc1 (stereo not drawn) | / | -4.6* | 78* | / | i | +
CCOC(=O)c1c(CC(C)C)csc1N | / | -1.1 | -6 | / | i | /
N/C(=N\c1nc2c(c(=O)[nH]1)CCC2)Nc1ccccc1 | 78 | 0.22 | 73* | 98 | i | /
